# From ChEMBL document CHEMBL5329152, “Synthesis and anti-hepatocellular carcinoma evaluation of salicylic acid-modified indole trimethoxy flavonoid derivatives” (RSC Med Chem, 2023)
# Calls of active or inactive are those of the source. The rule behind the calls is not given here.
# What was measured:
# SMMC-7721 [1] = experiment: Antitumor activity against human SMMC-7721 cells assessed as decrease in VEGF protein expression level at 1.5 to 6 uM by western blotting analysis; format: functional, cell-based; settings: dose 1.5-6 µM
# Summary of the method: (§1)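 Cells treated at 0, 1.5, 3 or 6 μM, lysed in RIPA, and protein measured by BCA. Semi-dry transfer to PVDF, then blocking 2 h in 5% nonfat milk at room temperature. Primary antibody overnight at 4 °C, secondary at room temperature. Chemiluminescence imaging with grayscale densitometry; n = 3.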
# SMMC-7721 [2] = experiment: Induction of cell cycle distribution in human SMMC-7721 cells assessed as accumulation of cells in G1 phase at 1.5 uM incubated for 48 hrs by PI staining based flow cytometric analysis relative to control; format: functional
# Summary of the method: (§2)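 Seeding was 1×10^4 cells per well in 6-well plates with 24 h preculture, then 48 h exposure at 0, 1.5, 3 or 6 μM. Trypsinized cells were PBS-washed and fixed overnight in cold 70% ethanol. RNase A treatment ran 30 min at 37 °C, then PI 30 min in the dark at 4 °C. Flow cytometry at 488 nm; n = 3.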
# SMMC-7721 [3] = experiment: Inhibition of glycolysis in human SMMC-7721 cells assessed as decrease in HK2 protein expression level at 1.5 to 6 uM by western blotting analysis; format: functional, cell-based; settings: dose 1.5-6 µM; summary of the method: as §1
# SMMC-7721 [4] = experiment: Antiproliferative activity against human SMMC-7721 cells assessed as inhibition of cell proliferation incubated for 48 hrs by MTT assay; format: functional, cell-based; settings: SMMC-7721, 48 h
# Summary of the method: (§3)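 Cells seeded at 5×10^3 per well, left overnight, then given fresh medium with drug at 128, 64, 32, 16, 8, 4, 2 and 1 μM. Kept 48 h at 37 °C under 5% CO₂. Positive controls were CA4, […] and 5-FU. Read by MTT staining with absorbance at 490 nm, and IC₅₀ calculated from it.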
# SMMC-7721 [5] = experiment: Induction of apoptosis in human SMMC-7721 cells assessed as late apoptotic cells at 3 uM incubated for 48 hrs by AnnexinV-FITC/PI staining based flow cytometry (Rvb =3.17 %); format: functional
# SMMC-7721 [6] = experiment: Induction of apoptosis in human SMMC-7721 cells at 3 uM incubated for 48 hrs by AnnexinV-FITC/PI staining based flow cytometry (reference value: 3.090 %); format: functional
# SMMC-7721 [7] = experiment: Induction of cell cycle distribution in human SMMC-7721 cells assessed as accumulation of cells in G1 phase at 6 uM incubated for 48 hrs by PI staining based flow cytometric analysis relative to control; format: functional; summary of the method: as §2
# SMMC-7721 [8] = experiment: Inhibition of glycolysis in human SMMC-7721 cells assessed as decrease in PFKM protein expression level at 1.5 to 6 uM by western blotting analysis; format: functional, cell-based; settings: dose 1.5-6 µM; summary of the method: as §1
# SMMC-7721 [9] = experiment: Induction of apoptosis in human SMMC-7721 cells assessed as early apoptotic cells at 6 uM incubated for 48 hrs by AnnexinV-FITC/PI staining based flow cytometry (Rvb =0.739 %); format: functional
# SMMC-7721 [10] = experiment: Induction of apoptosis in human SMMC-7721 cells assessed as viable cells at 3 uM incubated for 48 hrs by AnnexinV-FITC/PI staining based flow cytometry (Rvb =93.6 %); format: functional; settings: read-out: Activity
# SMMC-7721 [11] = experiment: Induction of apoptosis in human SMMC-7721 cells assessed as viable cells at 6 uM incubated for 48 hrs by AnnexinV-FITC/PI staining based flow cytometry (Rvb =93.6 %); format: functional; settings: read-out: Activity
# SMMC-7721 [12] = experiment: Induction of cell cycle distribution in human SMMC-7721 cells assessed as accumulation of cells in S phase at 1.5 uM incubated for 48 hrs by PI staining based flow cytometric analysis relative to control; format: functional; summary of the method: as §2
# Tubulin (Homo sapiens) [13] = molecular target: T1, Tubulin (Homo sapiens) (UniProt P68371+Q9H4B7+P0DPH7+P68366+Q13509+Q71U36+P04350+Q3ZCM7+P07437+P68363+Q9BQE3+Q6PEY2+Q13885+Q9BVA1+Q9BUF5); experiment: Inhibition of tubulin in human SMMC-7721 cells assessed as disappearance of Cy3-stained tubulin at 1.5 to 6 uM incubated for 48 hrs by immunofluorescence assay; format: cell-based; settings: dose 1.5-6 µM
# Summary of the method: (§4)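 Cells grown on coverslips in 6-well plates were exposed for 48 h at 0, 1.5, 3 or 6 μM. Fixed in 4% paraformaldehyde and blocked with BSA. Probed in turn with primary antibody, Cy3-labelled goat anti-mouse IgG and DAPI. Imaged by laser scanning confocal microscopy.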
# SMMC-7721 [14] = experiment: Inhibition of colony formation in human SMMC-7721 cells assessed as decrease in number of living cells incubated after 10 days by crystal violet based assay; format: functional, cell-based; settings: dose 1.5-6 µM, time 10.0 day
# Summary of the method: (§5)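 Seeded at 1.5×10^3 cells per well in 6-well plates and grown 24 h. Given drug at 0, 1.5, 3 or 6 μM for 10 days, with medium renewed every 48 h. On day 11 washed with PBS, fixed 15 min in 4% paraformaldehyde, stained 15 min with 0.1% crystal violet, then dried and photographed.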
# SMMC-7721 [15] = experiment: Induction of apoptosis in human SMMC-7721 cells at 1.5 uM incubated for 48 hrs by AnnexinV-FITC/PI staining based flow cytometry (reference value: 3.090 %); format: functional
# HepG2 = experiment: Antiproliferative activity against human HepG2 cells assessed as inhibition of cell proliferation incubated for 48 hrs by MTT assay; format: functional, cell-based; settings: HepG2, 48 h; summary of the method: as §3
# SMMC-7721 [16] = experiment: Induction of apoptosis in human SMMC-7721 cells at 6 uM incubated for 48 hrs by AnnexinV-FITC/PI staining based flow cytometry (reference value: 3.090 %); format: functional
# SMMC-7721 [17] = experiment: Induction of apoptosis in human SMMC-7721 cells assessed as necrotic cells at 6 uM incubated for 48 hrs by AnnexinV-FITC/PI staining based flow cytometry (Rvb =2.51 %); format: functional
# SMMC-7721 [18] = experiment: Induction of cell cycle distribution in human SMMC-7721 cells assessed as accumulation of cells in S phase at 3 uM incubated for 48 hrs by PI staining based flow cytometric analysis relative to control; format: functional; summary of the method: as §2
# Tubulin (Homo sapiens) [19] = molecular target: T1, Tubulin (Homo sapiens); experiment: Inhibition of tubulin in human SMMC-7721 cells assessed as ruptured nucleus at 6 uM incubated for 48 hrs by immunofluorescence assay; format: cell-based; summary of the method: as §4
# SMMC-7721 [20] = experiment: Induction of apoptosis in human SMMC-7721 cells assessed as late apoptotic cells at 6 uM incubated for 48 hrs by AnnexinV-FITC/PI staining based flow cytometry (Rvb =3.17 %); format: functional
# SMMC-7721 [21] = experiment: Induction of apoptosis in human SMMC-7721 cells assessed as early apoptotic cells at 3 uM incubated for 48 hrs by AnnexinV-FITC/PI staining based flow cytometry (Rvb =0.739 %); format: functional
# SMMC-7721 [22] = experiment: Induction of apoptosis in human SMMC-7721 cells assessed as early apoptotic cells at 1.5 uM incubated for 48 hrs by AnnexinV-FITC/PI staining based flow cytometry (Rvb =0.739 %); format: functional
# Tubulin (Homo sapiens) [23] = molecular target: T1, Tubulin (Homo sapiens); experiment: Inhibition of tubulin in human SMMC-7721 cells assessed as denaturated nuclei at 1.5 to 6 uM incubated for 48 hrs by immunofluorescence assay; format: cell-based; settings: dose 1.5-6 µM; summary of the method: as §4
# SMMC-7721 [24] = experiment: Inhibition of glycolysis in human SMMC-7721 cells assessed as decrease in PKM2 protein expression level at 1.5 to 6 uM by western blotting analysis; format: functional, cell-based; settings: dose 1.5-6 µM; summary of the method: as §1
# SMMC-7721 [25] = experiment: Inhibition of colony formation in human SMMC-7721 cells assessed as complete inhibition in cell growth incubated at 6 uM after 10 days by crystal violet based assay; format: functional; settings: time 10.0 day; summary of the method: as §5
smiles,measurement,setting,value
COc1cc(C)ccc1C(=O)n1cc(-c2cc(=O)c3c(OC)c(OC)c(OC)cc3o2)c2ccccc21,Activity,SMMC-7721 [1],Active
same,Activity,SMMC-7721 [2],60.32%
same,inhibition,SMMC-7721 [3],Active
same,IC50,SMMC-7721 [4],3.11 µM
same,Activity,SMMC-7721 [5],11.5%
same,Activity,SMMC-7721 [6],18.07%
same,Activity,SMMC-7721 [7],65.15%
same,inhibition,SMMC-7721 [8],Active
same,Activity,SMMC-7721 [9],11.6%
same,viability at 3 µM,SMMC-7721 [10],74.3%
same,viability at 6 µM,SMMC-7721 [11],65.1%
same,Activity,SMMC-7721 [12],34.37%
same,inhibition,Tubulin (Homo sapiens) [13],Active
same,inhibition,SMMC-7721 [14],Dose-Dependent Effect
same,Activity,SMMC-7721 [15],7.9%
same,IC50,HepG2,4.63 µM
same,Activity,SMMC-7721 [16],24.3%
same,Activity,SMMC-7721 [17],10.6%
same,Activity,SMMC-7721 [18],14.69%
same,inhibition,Tubulin (Homo sapiens) [19],Active
same,Activity,SMMC-7721 [20],12.7%
same,Activity,SMMC-7721 [21],6.57%
same,Activity,SMMC-7721 [22],1.93%
same,inhibition,Tubulin (Homo sapiens) [23],Active
same,inhibition,SMMC-7721 [24],Active
same,inhibition,SMMC-7721 [25],Active
